Laboratory results from ChEMBL document CHEMBL3774372, “Design, physico-chemical properties and biological evaluation of some new N-[(phenoxy)alkyl]- and N-{2-[2-(phenoxy)ethoxy]ethyl}aminoalkanols as anticonvulsant agents” (Bioorg Med Chem, 2016).
Activity calls are given as the source filed them.

Assays:
Mus musculus [1] = experiment: Neurotoxicity in mouse at 100 mg/kg, ip after 4 hrs by rotarod test; type: toxicity, organism-based; details: in vivo
Outline: (§1)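 Mice were dosed ip with compound suspended in 0.5% methylcellulose. Rotarod: a 1 in. knurled rod turning at 6 rpm. Neurotoxicity was scored as failure to stay on the rod for at least 1 min in each of three trials. Results are given as the number of animals affected out of the number tested.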

Mus musculus [2] = experiment: Anticonvulsant activity in mouse assessed as protection against maximal electric shock-induced seizures at 100 mg/kg, ip measured after 4 hrs; type: functional, organism-based
Outline: (§2)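 Mice dosed ip with suspension in 0.5% methylcellulose; maximal electroshock applied at the listed time after dosing. Protection = abolition of hindlimb tonic extension component of seizure; reported as animals protected/animals tested.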

Mus musculus [3] = experiment: Neurotoxicity in mouse at 30 mg/kg, ip after 0.5 hrs by rotarod test; type: toxicity, organism-based; details: in vivo; outline: as §1
Vibrio harveyi [4] = experiment: Mutagenicity in Vibrio harveyi BB7 assessed as number of colonies after 48 hrs (reference value: 13 to 14 no_unit); type: ADME, organism-based; details: in vivo
Outline: (§3)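 Vibrio harveyi mutagenicity test: test compound was added to exponentially growing cultures (A600 = 0.1, 30 °C) and grown to OD600 0.3–0.4. Then 5 × 10^6 cells were plated on BOSS agar with neomycin (final 100 µg/mL) and incubated 48 h at 30 °C. Neomycin-resistant colonies were counted. Triplicate; controls were water, DMSO and NQNO 40 ng/mL.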

Mus musculus [5] = experiment: Anticonvulsant activity in mouse assessed as protection against subcutaneous pentylenetetrazol-induced seizures at 100 mg/kg, ip measured after 4 hrs; type: functional, organism-based
Outline: (§4)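 Mice dosed ip as 0.5% methylcellulose suspension; pentylenetetrazole 85 mg/kg in 0.9% NaCl injected subcutaneously into posterior midline, animals watched at least 30 min. Protection = no threshold seizure (single clonic spasm episode lasting ≥5 s); scored protected/tested.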

Vibrio harveyi [6] = experiment: Antimutagenic activity against Vibrio harveyi BB7X assessed as inhibition of NQNO-induced mutagenicity after 48 hrs; type: functional
Outline: (§5)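 V. harveyi cultures grown exponentially to A600 0.1 at 30 °C, exposed to test compound for 15 min, then to NQNO, and grown on to A600 0.3–0.4. 5 × 10⁶ cells plated on BOSS agar with neomycin (100, final). Neomycin-resistant colonies counted after 48 h at 30 °C. Result given as % inhibition of NQNO mutagenicity; three independent repeats.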

Mus musculus [7] = experiment: Anticonvulsant activity in mouse assessed as protection against subcutaneous pentylenetetrazol-induced seizures at 30 mg/kg, ip measured after 0.5 hrs; type: functional, organism-based; outline: as §4
Mus musculus [8] = experiment: Neurotoxicity in mouse at 300 mg/kg, ip after 4 hrs by rotarod test; type: toxicity, organism-based; details: in vivo; outline: as §1
Mus musculus [9] = experiment: Neurotoxicity in mouse at 30 mg/kg, ip after 4 hrs by rotarod test; type: toxicity, organism-based; details: in vivo; outline: as §1
Mus musculus [10] = experiment: Anticonvulsant activity in mouse assessed as protection against maximal electric shock-induced seizures at 30 mg/kg, ip measured after 4 hrs; type: functional, organism-based; outline: as §2
Vibrio harveyi [11] = experiment: Antimutagenic activity against Vibrio harveyi BB7 assessed as inhibition of NQNO-induced mutagenicity after 48 hrs; type: functional; outline: as §5
Vibrio harveyi [12] = experiment: Antimutagenic activity against Vibrio harveyi BB7M assessed as inhibition of NQNO-induced mutagenicity after 48 hrs; type: functional; outline: as §5
Vibrio harveyi [13] = experiment: Antimutagenic activity against Vibrio harveyi BB7XM assessed as inhibition of NQNO-induced mutagenicity after 48 hrs; type: functional; outline: as §5
Mus musculus [14] = experiment: Anticonvulsant activity in mouse assessed as protection against subcutaneous pentylenetetrazol-induced seizures at 30 mg/kg, ip measured after 4 hrs; type: functional, organism-based; outline: as §4
Mus musculus [15] = experiment: Neurotoxicity in mouse at 100 mg/kg, ip after 0.5 hrs by rotarod test; type: toxicity, organism-based; details: in vivo; outline: as §1
Vibrio harveyi [16] = experiment: Mutagenicity in Vibrio harveyi BB7M assessed as number of colonies after 48 hrs (reference value: 13 to 14 no_unit); type: ADME, organism-based; details: in vivo; outline: as §3
Vibrio harveyi [17] = experiment: Mutagenicity in Vibrio harveyi BB7XM assessed as number of colonies after 48 hrs (reference value: 14 no_unit); type: ADME, organism-based; details: in vivo; outline: as §3
Vibrio harveyi [18] = experiment: Mutagenicity in Vibrio harveyi BB7X assessed as number of colonies after 48 hrs (reference value: 15 to 16 no_unit); type: ADME, organism-based; details: in vivo; outline: as §3
Mus musculus [19] = experiment: Neurotoxicity in mouse at 300 mg/kg, ip after 0.5 hrs by rotarod test; type: toxicity, organism-based; details: in vivo; outline: as §1
Mus musculus [20] = experiment: Anticonvulsant activity in mouse assessed as protection against maximal electric shock-induced seizures at 30 mg/kg, ip measured after 0.5 hrs; type: functional, organism-based; outline: as §2
Rattus norvegicus [21] = experiment: Anticonvulsant activity in rat assessed as protection against maximal electric shock-induced seizures at 30 mg/kg, po measured after 2 hrs; type: functional, organism-based
Outline: (§6)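 Rats dosed ip or orally as 0.5% methylcellulose suspension; maximal electroshock at listed time. Protection = abolition of hindlimb tonic extension; 4 rats per group, scored protected/tested.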

Rattus norvegicus [22] = experiment: Anticonvulsant activity in rat assessed as protection against maximal electric shock-induced seizures at 30 mg/kg, ip measured after 2 hrs; type: functional, organism-based; outline: as §6
Rattus norvegicus [23] = experiment: Neurotoxicity in rat at 30 mg/kg, po after 0.5 hrs by rotarod test; type: toxicity, organism-based; details: in vivo
Rattus norvegicus [24] = experiment: Neurotoxicity in rat at 30 mg/kg, ip after 0.5 hrs by rotarod test; type: toxicity, organism-based; details: in vivo
Rattus norvegicus [25] = experiment: Anticonvulsant activity in rat assessed as protection against maximal electric shock-induced seizures at 30 mg/kg, po measured after 0.5 hrs; type: functional, organism-based; outline: as §6
Mus musculus [26] = experiment: Neurotoxicity in mouse at 100 mg/kg, ip after 1 hr by rotarod test; type: toxicity, organism-based; details: in vivo; outline: as §1
Mus musculus [27] = experiment: Anticonvulsant activity in mouse assessed as protection against maximal electric shock-induced seizures at 100 mg/kg, ip measured after […]; type: functional, organism-based
Rattus norvegicus [28] = experiment: Neurotoxicity in rat at 30 mg/kg, po after 4 hrs by rotarod test; type: toxicity, organism-based; details: in vivo
Rattus norvegicus [29] = experiment: Neurotoxicity in rat at 30 mg/kg, ip after 2 hrs by rotarod test; type: toxicity, organism-based; details: in vivo
Mus musculus [30] = experiment: Anticonvulsant activity in mouse assessed as protection against maximal electric shock-induced seizures at 100 mg/kg, ip measured after 0.5 hrs; type: functional, organism-based; outline: as §2
Mus musculus [31] = experiment: Neurotoxicity in mouse at 100 mg/kg, ip after 2 hrs by rotarod test; type: toxicity, organism-based; details: in vivo; outline: as §1
Rattus norvegicus [32] = experiment: Neurotoxicity in rat at 30 mg/kg, ip after 4 hrs by rotarod test; type: toxicity, organism-based; details: in vivo
Rattus norvegicus [33] = experiment: Neurotoxicity in rat at 30 mg/kg, ip after […] by rotarod test; type: toxicity, organism-based; details: in vivo
Rattus norvegicus [34] = experiment: Neurotoxicity in rat at 30 mg/kg, po after […] by rotarod test; type: toxicity, organism-based; details: in vivo
Rattus norvegicus [35] = experiment: Neurotoxicity in rat at 30 mg/kg, po after 2 hrs by rotarod test; type: toxicity, organism-based; details: in vivo
Rattus norvegicus [36] = experiment: Anticonvulsant activity in rat assessed as protection against maximal electric shock-induced seizures at 30 mg/kg, po measured after 4 hrs; type: functional, organism-based; outline: as §6
Rattus norvegicus [37] = experiment: Anticonvulsant activity in rat assessed as protection against maximal electric shock-induced seizures at 30 mg/kg, po measured after […]; type: functional, organism-based
Rattus norvegicus [38] = experiment: Neurotoxicity in rat at 30 mg/kg, po after 1 hr by rotarod test; type: toxicity, organism-based; details: in vivo
Mus musculus [39] = experiment: Anticonvulsant activity in mouse assessed as protection against 6 Hz psychomotor seizure at 100 mg/kg, ip after 2 hrs; type: functional, organism-based
Outline: (§7)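 Suspension in 0.5% methylcellulose given ip to mice; corneal stimulation with 0.2 ms monopolar rectangular pulses at 6 Hz for 3 s from a constant current device, mice restrained then released to observation cage. Protected if normal exploratory behaviour resumed within 10 s of stimulation. Scored as protected/tested, 4 mice per group.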

Mus musculus [40] = experiment: Anticonvulsant activity in mouse assessed as protection against 6 Hz psychomotor seizure at 100 mg/kg, ip after 4 hrs; type: functional, organism-based; outline: as §7
Rattus norvegicus [41] = experiment: Neurotoxicity in rat at 30 mg/kg, ip after 1 hr by rotarod test; type: toxicity, organism-based; details: in vivo
Rattus norvegicus [42] = experiment: Anticonvulsant activity in rat assessed as protection against maximal electric shock-induced seizures at 30 mg/kg, po measured after 1 hr; type: functional, organism-based; outline: as §6
Rattus norvegicus [43] = experiment: Anticonvulsant activity in rat assessed as protection against maximal electric shock-induced seizures at 30 mg/kg, ip measured after 4 hrs; type: functional, organism-based; outline: as §6

Cc1cccc(C)c1OCCOCCNC(C)CO (stereo not given)
Activity (Mus musculus [1]): Non-toxic
Activity (Mus musculus [2]): inactive
Activity (Mus musculus [3]): Non-toxic
Activity (Vibrio harveyi [4]): 24
Activity (Mus musculus [5]): inactive
inhibition (INH) (Vibrio harveyi [6]): 27%
Activity (Mus musculus [7]): inactive
Activity (Mus musculus [8]): Non-toxic
Activity (Mus musculus [9]): Non-toxic
Activity (Mus musculus [10]): inactive
inhibition (INH) (Vibrio harveyi [11]): 70%
inhibition (INH) (Vibrio harveyi [12]): 75%
inhibition (INH) (Vibrio harveyi [13]): 48%
Activity (Mus musculus [14]): inactive
Activity (Mus musculus [15]): Toxic
Activity (Vibrio harveyi [16]): 27
Activity (Vibrio harveyi [17]): 19
Activity (Vibrio harveyi [18]): 29
Activity (Mus musculus [19]): Toxic
Activity (Mus musculus [20]): inactive

Cc1cccc(OCCCN2CCC(O)CC2)c1C
Activity (Mus musculus [1]): Non-toxic
Activity (Mus musculus [2]): inactive
Activity (Rattus norvegicus [21]): inactive
Activity (Rattus norvegicus [22]): inactive
Activity (Rattus norvegicus [23]): Non-toxic
Activity (Rattus norvegicus [24]): Non-toxic
Activity (Rattus norvegicus [25]): inactive
Activity (Mus musculus [26]): Non-toxic
Activity (Mus musculus [27]): Active
Activity (Rattus norvegicus [28]): Non-toxic
Activity (Rattus norvegicus [29]): Non-toxic
Activity (Mus musculus [30]): Active
Activity (Mus musculus [31]): Non-toxic
Activity (Rattus norvegicus [32]): Non-toxic
Activity (Rattus norvegicus [33]): Non-toxic
Activity (Rattus norvegicus [34]): Non-toxic
Activity (Rattus norvegicus [35]): Non-toxic
Activity (Rattus norvegicus [36]): inactive
Activity (Rattus norvegicus [37]): inactive
Activity (Rattus norvegicus [38]): Non-toxic
Activity (Mus musculus [39]): inactive
Activity (Mus musculus [40]): inactive
Activity (Rattus norvegicus [41]): Non-toxic
Activity (Rattus norvegicus [42]): inactive
Activity (Rattus norvegicus [43]): inactive
